Measured values: ChEMBL document CHEMBL5338772, “Stereochemical Control of Splice Modulation in FD-895 Analogues” (J Med Chem, 2023)
Calls of active or inactive are those of the source. The rule behind the calls is not given here.

Assays:
DNAJB1 pre-mRNA [1] = test: Modulation of splicing in DNAJB1 pre-mRNA in human HCT-116 cells assessed as intron 2 retention level at 9 uM incubated for 4 hrs by qRT-PCR analysis; format: functional, cell-based; conditions: filed as modulator
SF3B2 pre-mRNA [2] = test: Modulation of splicing in SF3B2 pre-mRNA in human HCT-116 cells assessed as intron 10 retention level at 9 uM incubated for 4 hrs by qRT-PCR analysis; format: functional, cell-based; conditions: filed as modulator
Outline: (§1)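 HCT-116 cells in supplemented McCoy's 5a, compound added from DMSO stock to a final 0.5% DMSO, 4 h at a single standardized concentration per analogue. Total RNA isolated and DNase-treated (1 µg). qPCR used 2.5 µM each primer on 5 ng cDNA, 40 cycles. Intron retention was computed by the 2^-CT method relative to GAPDH and expressed versus untreated cells set to 1.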

SF3A1 pre-mRNA [3] = test: Modulation of splicing in SF3A1 pre-mRNA in human HCT-116 cells assessed as intron 6 retention at 100 to 500 nM incubated for 24 hrs by qRT-PCR analysis; format: functional, cell-based; conditions: dose 100-500 nM
Outline: (§2)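 HCT-116 cells in supplemented McCoy's 5a with 0.5% DMSO, treated 24 h at 100, 250 or 500 nM; untreated cells as control. Total RNA isolated, 1 µg DNase I-treated, reverse transcribed. qPCR on 5 ng cDNA with 2.5 µM each primer, 40 cycles of 95 °C 30 s, 55 °C 60 s, 72 °C 60 s. Splice-event primers for intron retention or exon skipping; SF2 primers measure total expression. 2^-CT method relative to GAPDH, untreated set at 1.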

HCT-116 [4] = test: Upregulation of PLK-1 mRNA expression in human HCT-116 cells at 100 to 500 nM incubated for 24 hrs by qRT-PCR analysis; format: functional, cell-based; conditions: dose 100-500 nM
Outline: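 24 h treatment of HCT-116 cells at 100, 250 or 500 nM, 0.5% final DMSO in supplemented McCoy's 5a. RNA isolated, DNase-treated, then qRT-PCR with 2.5 µM each primer on 5 ng cDNA. Levels by the 2^-CT method relative to GAPDH, normalized to untreated cells at 1.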

SF3A3 pre-mRNA [5] = test: Modulation of splicing in SF3A3 pre-mRNA in human HCT-116 cells assessed as intron 5 retention level at 9 uM incubated for 4 hrs by qRT-PCR analysis; format: functional, cell-based; conditions: filed as modulator; outline: as §1
DNAJB1 pre-mRNA [6] = test: Modulation of splicing in DNAJB1 pre-mRNA in human HCT-116 cells assessed as intron 2 retention at 100 to 500 nM incubated for 24 hrs by qRT-PCR analysis; format: functional, cell-based; conditions: dose 100-500 nM; outline: as §2
SF3B1 pre-mRNA [7] = test: Modulation of splicing in SF3B1 pre-mRNA in human HCT-116 cells assessed as intron 13 retention at 100 to 500 nM incubated for 24 hrs by qRT-PCR analysis; format: functional, cell-based; conditions: dose 100-500 nM
Outline: (§3)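 HCT-116 cells in supplemented McCoy's 5a with 0.5% final DMSO were treated for 24 h at 100, 250 or 500 nM. Total RNA isolated and DNase-treated (1 µg). qPCR used 2.5 µM each primer on 5 ng cDNA, 40 cycles. Intron retention was computed by the 2^-CT method relative to GAPDH and expressed versus untreated cells set to 1.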

HCT-116 [8] = test: Modulation of splicing in MCL-1L pre-mRNA in human HCT-116 cells assessed as intron 5 retention at 100 to 500 nM incubated for 24 hrs by qRT-PCR analysis; format: functional, cell-based; conditions: dose 100-500 nM; outline: as §2
HCT-116 [9] = test: Cytotoxicity against human HCT-116 cells assessed as reduction in cell viability at 500 nM incubated for 24 hrs by MTS assay; format: toxicity, cell-based; conditions: hct-116, 24 h, 0.5 µM
Outline: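 HCT-116 cells plated at 5 × 10³ cells/well in supplemented McCoy's 5a and grown 24 h at 37 °C, 5% CO₂. Compound given at 500 nM, the top dose of the 24 h splicing series, in 0.5% DMSO for 24 h. Cells washed with PBS, MTS reagent added for 2 h at 37 °C, A490 read against A690.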

AURKA pre-mRNA [10] = test: Modulation of splicing in AURKA pre-mRNA in human HCT-116 cells assessed as effect on exon 4 skipping at 9 uM incubated for 4 hrs by qRT-PCR analysis; format: functional, cell-based; conditions: filed as modulator
SF3A1 pre-mRNA [11] = test: Modulation of splicing in SF3A1 pre-mRNA in human HCT-116 cells assessed as intron 6 retention level at 9 uM incubated for 4 hrs by qRT-PCR analysis; format: functional, cell-based; conditions: filed as modulator
HCT-116 [12] = test: Cytotoxicity against human HCT-116 cells assessed as reduction in cell viability at 9 uM incubated for 4 hrs by MTS assay; format: toxicity, cell-based; conditions: hct-116, 4 h
SF3B1 pre-mRNA [13] = test: Modulation of splicing in SF3B1 pre-mRNA in human HCT-116 cells assessed as intron 13 retention level at 9 uM incubated for 4 hrs by qRT-PCR analysis; format: functional, cell-based; conditions: filed as modulator; outline: as §1
SF3B2 pre-mRNA [14] = test: Modulation of splicing in SF3B2 pre-mRNA in human HCT-116 cells assessed as intron 10 retention at 100 to 500 nM incubated for 24 hrs by qRT-PCR analysis; format: functional, cell-based; conditions: dose 100-500 nM; outline: as §3
SF3A3 pre-mRNA [15] = test: Modulation of splicing in SF3A3 pre-mRNA in human HCT-116 cells assessed as intron 5 retention at 100 to 500 nM incubated for 24 hrs by qRT-PCR analysis; format: functional, cell-based; conditions: dose 100-500 nM; outline: as §2
[16] = Cytotoxicity against human HCT-116 cells assessed as cell growth inhibition incubated for 72 hrs by MTS assay; format: toxicity, cell-based
Outline: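 HCT-116 cells (ATCC; split every other day, no more than five generations, mycoplasma-tested) plated at 5 × 10³ cells/well in supplemented McCoy's 5a and grown 24 h at 37 °C, 5% CO₂. Compound added from DMSO (0.5% DMSO final) for 72 h. Cells washed with PBS, MTS reagent added for 2 h at 37 °C, A490 read against A690. GI₅₀ fitted from dose curves of 3 biological replicates.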

SF3B1 pre-mRNA [17] = test: Modulation of splicing in SF3B1 pre-mRNA in human HCT-116 cells assessed as intron 13 retention level at 5.6 uM incubated for 4 hrs by qRT-PCR analysis; format: functional, cell-based; conditions: filed as modulator; outline: as §1
SF3A1 pre-mRNA [18] = test: Modulation of splicing in SF3A1 pre-mRNA in human HCT-116 cells assessed as intron 6 retention level at 5.6 uM incubated for 4 hrs by qRT-PCR analysis; format: functional, cell-based; conditions: filed as modulator
SF3B2 pre-mRNA [19] = test: Modulation of splicing in SF3B2 pre-mRNA in human HCT-116 cells assessed as intron 10 retention level at 5.6 uM incubated for 4 hrs by qRT-PCR analysis; format: functional, cell-based; conditions: filed as modulator; outline: as §1
DNAJB1 pre-mRNA [20] = test: Modulation of splicing in DNAJB1 pre-mRNA in human HCT-116 cells assessed as intron 2 retention level at 5.6 uM incubated for 4 hrs by qRT-PCR analysis; format: functional, cell-based; conditions: filed as modulator
AURKA pre-mRNA [21] = test: Modulation of splicing in AURKA pre-mRNA in human HCT-116 cells assessed as effect on exon 4 skipping at 5.6 uM incubated for 4 hrs by qRT-PCR analysis; format: functional, cell-based; conditions: filed as modulator
HCT-116 [22] = test: Cytotoxicity against human HCT-116 cells assessed as reduction in cell viability at 5.6 uM incubated for 4 hrs by MTS assay; format: toxicity, cell-based; conditions: hct-116, 4 h
SF3A3 pre-mRNA [23] = test: Modulation of splicing in SF3A3 pre-mRNA in human HCT-116 cells assessed as intron 5 retention level at 5.6 uM incubated for 4 hrs by qRT-PCR analysis; format: functional, cell-based; conditions: filed as modulator

SMILES: CC[C@H](OC)[C@@H](C)[C@@H]1O[C@H]1[C@@H](O)[C@H](C)/C=C/C=C(\C)[C@H]1OC(=O)C[C@H](O)CC[C@@](C)(O)[C@@H](OC(C)=O)/C=C/[C@@H]1C
- Activity (DNAJB1 pre-mRNA [1]): > 3
- Activity (SF3B2 pre-mRNA [2]): > 3
- Activity (SF3A1 pre-mRNA [3]): inactive
- Activity (HCT-116 [4]): Active
- Activity (SF3A3 pre-mRNA [5]): < 3
- Activity (DNAJB1 pre-mRNA [6]): inactive
- Activity (SF3B1 pre-mRNA [7]): inactive
- Activity (HCT-116 [8]): inactive
- Activity (HCT-116 [9]): Non-Toxic
- Activity (AURKA pre-mRNA [10]): Active
- Activity (SF3A1 pre-mRNA [11]): > 3
- Activity (HCT-116 [12]): Non-Toxic
- Activity (SF3B1 pre-mRNA [13]): < 3
- Activity (SF3B2 pre-mRNA [14]): inactive
- Activity (SF3A3 pre-mRNA [15]): inactive
- GI50 at 72 h [16]: 470 nM

SMILES: CC[C@@H](OC)[C@H](C)[C@H]1O[C@@H]1[C@@H](O)[C@H](C)/C=C/C=C(\C)[C@H]1OC(=O)C[C@H](O)CC[C@@](C)(O)[C@@H](OC(C)=O)/C=C/[C@@H]1C
- Activity (SF3B1 pre-mRNA [17]): < 3
- Activity (SF3A1 pre-mRNA [18]): > 3
- Activity (HCT-116 [9]): Non-Toxic
- Activity (SF3B2 pre-mRNA [19]): > 3
- Activity (DNAJB1 pre-mRNA [20]): > 3
- Activity (AURKA pre-mRNA [21]): Active
- Activity (HCT-116 [22]): Non-Toxic
- Activity (SF3A3 pre-mRNA [23]): < 3
- GI50 at 72 h [16]: 285 nM
